OXTR agonist: human OXTR agonism; P30559; CHO-OTR cells, Fluo-8 calcium fluorescence; normalized: DMSO 0%, oxytocin 100%; activation, % at 3 µM; actives 0.32% (n = 320,000);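 active = activation above the mean of all tested compounds plus 3 SD, cutoff set per screening run, cut at about 20% in these data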;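 also: peak over basal fluorescence ratio from a 100 s FLIPR kinetic read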
V1aR counter: counter-screen for oxytocin receptor agonists: human V1a receptor agonists; actives 0.25% (n = 320,000); AID 2797; P37288; CHO-V1R cells, Fluo-8 calcium fluorescence, agonist mode; 0% DMSO, 100% 3 nM vasopressin; activation, % at 3 µM;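 active = activation above the mean activation of all tested compounds plus 3 SD, per screening run, cut at about 20% in these data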;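 also: signal is peak over basal fluorescence ratio across a 100 second FLIPR read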
Target sequence (P37288 whole entry, looked up): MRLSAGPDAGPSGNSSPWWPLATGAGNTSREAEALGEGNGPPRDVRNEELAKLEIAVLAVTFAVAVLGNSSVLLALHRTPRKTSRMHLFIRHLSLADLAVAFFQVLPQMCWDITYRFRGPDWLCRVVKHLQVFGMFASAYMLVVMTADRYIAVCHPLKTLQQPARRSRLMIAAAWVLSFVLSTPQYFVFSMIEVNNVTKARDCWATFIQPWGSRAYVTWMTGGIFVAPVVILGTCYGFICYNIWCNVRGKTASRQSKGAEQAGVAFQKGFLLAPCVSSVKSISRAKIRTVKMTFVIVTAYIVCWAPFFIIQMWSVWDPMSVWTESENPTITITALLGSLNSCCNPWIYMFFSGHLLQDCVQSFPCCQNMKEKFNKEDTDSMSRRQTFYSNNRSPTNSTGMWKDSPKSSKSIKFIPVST
OXTR potentiator: human OXTR potentiation | P30559 | CHO-OTR cells, Fluo-8 calcium fluorescence, potentiator mode; 0% = oxytocin EC15, 100% = EC100 | activation, % at 3 µM | actives 0.061% (n = 320,000);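 active = activation above that plate's cutoff, the mean activation of tested compounds plus 3 SD, cut at about 6.6% in these data, passing the limit was not always enough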
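System: human OTR in CHO cells / Also added: sub-maximal oxytocin, roughly EC15 / Control set: EC15 oxytocin low, 75 nM oxytocin high / Schedule: 6 min compound pre-incubation at room temperature, 100 s kinetic read / Compound: single-point 3.0 µM / Replication: singlicate / Technique: Fluo-8 calcium dye fluorescence / Read-out basis: % activation of max/min ratio relative to oxytocin controls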
CHRM4 PAM: CHRM4 positive allosteric modulation | activation, % at 3 µM | actives 0.4% (n = 360,000) | P08173 | AID 624126 | CHO-K1 hM4/Gqi5, Fluo-8 calcium fluorescence, ACh EC20; 0% = ACh EC20, 100% = maximal ACh;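 active = activation above its plate's cutoff, the mean activation of sample wells plus 3 SD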
CHRM4 antagonist: blocks acetylcholine activation of human M4 receptor | P08173 | CHO-hM4 cells, ACh EC80, Fluo-8 calcium fluorescence | inhibition, % at 3 µM | actives 0.73% (n = 360,000) | AID 624125;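 active = inhibition above its plate's cutoff, the mean inhibition of sample wells plus 3 SD, cut at about 27% in these data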
CHRM4 agonist: agonists of human muscarinic M4 receptor (CHRM4). P08173. CHO-K1 hM4/Gqi5, Fluo-8 calcium fluorescence; vehicle 0%, full acetylcholine response 100%. activation, % at 3 µM. actives 0.14% (n = 360,000). AID 624127;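 active = activation above the run mean over all test wells plus 3 SD, cut at about 32% in these data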;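 also: peak over basal fluorescence ratio per well then scaled between controls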
A number is an active result; 0 = inactive; - = not tested or not shown. Shown are actives, neighbours in structure and some others; about 1.5% of the full set was active somewhere.

SMILES	OXTR agonist	V1aR counter	OXTR potentiator	CHRM4 PAM	CHRM4 antagonist	CHRM4 agonist
O=C(NNC(=O)c1cc(S(=O)(=O)N2CCOCC2)ccc1Cl)c1ccc(F)cc1	-	-	-	0	0	0
CN(Cc1nc2ccccc2n1C)S(=O)(=O)c1ccc(Cl)cc1	0	0	0	25	0	0
CCOC(=O)CCc1c(C)c2ccc(OC3CCCCC3=O)cc2oc1=O (stereo unspecified)	0	0	0	0	34	0
CC(C)[C@H](NC(=O)OCc1ccccc1)C(=O)OCC(=O)N1CCCCC1	-	-	-	0	0	0
COC(=O)[C@]12CCCCC=C1N(CCC1=CCCCC1)C(=O)[C@H](CC(=O)N1CCN(C(=O)c3ccco3)CC1)C2	-	-	-	0	0	0
CC(=O)CCc1ccc(OCCCCN2CCC(Cc3ccccc3)CC2)cc1	0	0	0	0	75.0	0
Cc1cc2c(c(=O)n1Cc1ccco1)C(c1cccnc1)C(C#N)=C(N)O2 (stereo unspecified)	0	0	0	29.9	0	0
Cc1ccc(S(=O)(=O)N(CC(=O)Nc2ccccc2)C(=O)N2CCN(C)CC2)cc1	0	0	0	20	0	0
COC(=O)C1CCN(C(=O)COc2ccc(N(C)S(=O)(=O)c3ccc(C)cc3)cc2)CC1	0	0	0	0	0	0
CCOC(=O)C1C(=O)C=C(/C=C/c2ccc(N(C)C)cc2)CC1c1ccccc1 (stereo unspecified)	38	45	0	0	0	0
Cc1ccc(OCCCCN2CCC(C)CC2)cc1	0	0	0	0	0	0
O=C(Nc1ccccc1C(=O)O)c1cc(S(=O)(=O)N2CCOCC2)c(Br)s1	0	0	0	16	0	0
O=C(c1ccccc1)c1ccccc1N1C(=O)C=CC1=O	0	0	0	0	72	0
Cn1c(N)c(C(=O)COC(=O)CC2CC3CCC2C3)c(=O)n(C)c1=O (stereo unspecified)	0	0	0	0	0	0
CCS(=O)(=O)Nc1ccc(C2=NN(C(=O)c3ccco3)C(c3ccc(C)cc3)C2)cc1 (stereo unspecified)	0	0	11	0	0	0
CCOC(=O)c1cnc(SCCc2ccccc2)nc1N	0	0	0	34.8	0	0
CC1Cc2ccccc2N1S(=O)(=O)c1cccc(C(=O)N2Cc3ccccc3CC2C(N)=O)c1 (stereo unspecified)	0	0	0	0	0	0
N#CNC(=Nc1ccccc1)SCc1ccc(C(=O)O)cc1	0	0	0	0	0	0
O=C1OC(c2ccccc2)(c2ccc(O)cc2)c2ccccc21 (stereo unspecified)	-	-	-	0	0	0
COC(=O)c1ccc(CN2CCN(C3CCCC3)C(CCO)C2)cc1 (stereo unspecified)	0	0	0	0	77	0
NC(=O)c1ccsc1NC(=O)COC(=O)Cc1c[nH]c2ccccc12	0	0	0	0	0	0
O=C(C[C@@H]1C=C[C@@H](NC(=O)C2CC2)[C@@H](CO)O1)NCc1ccccc1Cl	-	-	-	0	0	0
Cc1onc(-c2ccccc2Cl)c1C(=O)Nc1ncn[nH]1	0	0	0	0	0	0
CCCNC(=O)Cn1c(=O)/c(=C\c2ccc(-c3ccc([N+](=O)[O-])cc3)o2)s/c1=C\C(=O)C(C)(C)C	63	37	0	0	0	0
c1ccc(Cn2c(-c3ccccc3)c[n+]3c2SCCC3)cc1	0	0	0	0	97	0
SMILES	OXTR agonist	V1aR counter	OXTR potentiator	CHRM4 PAM	CHRM4 antagonist	CHRM4 agonist
COc1ccccc1N/C=C/c1onc(C)c1[N+](=O)[O-]	0	0	0	0	40	0
CCN1CCCC1CNC(=O)c1ccc(Sc2ccc(F)cc2)c([N+](=O)[O-])c1 (stereo unspecified)	0	0	0	0	95	0
O=C(Nc1nnc(-c2cccs2)o1)c1cccc(C(F)(F)F)c1	0	0	0	0	0	65
CCCc1cc(=O)[nH]c(SCC(=O)Nc2sccc2C#N)n1	-	-	-	0	0	0
COC(=O)c1ccc(/C=C/c2c(-c3ccc(OC)cc3)oc3ccccc23)cc1	0	0	0	25.8	0	0
CCCc1cnc(Nc2nc(C(N)Cc3ccc(C(F)(F)F)cc3)cs2)nc1 (stereo unspecified)	-	-	-	0	0	0
COC(=O)C[C@H]1CC[C@H](NC(=O)Nc2ccccc2F)[C@@H](CO)O1	-	-	-	0	0	0
CCCCCc1c(-c2ccc(Cl)cc2)ncn1CCc1ccccc1OC	-	-	-	0	0	0
C#CCN(C[C@@H](CC(C)C)NC(=O)OC(C)(C)C)S(=O)(=O)c1ccc(Br)cc1F	-	-	-	0	0	0
Cc1ccc(OCCN2C(=O)C(=O)c3cc(C)ccc32)cc1	0	0	0	0	0	0
COC(=O)c1cc(CNC(=O)Cc2ccsc2)ccc1OC	0	0	0	0	98	0
CCn1c(COc2cccc(C)c2)nnc1SCC(=O)Nc1cccc(C(=O)O)c1	0	0	0	0	0	0
O=C(CN1CCc2ccccc2C1)Nc1ccc(OC(F)(F)F)cc1	0	0	0	0	82	0
CCCCCCn1cc(CN2CC(N3CCN(C4CCN(C)CC4)CC3)CS2(=O)=O)nn1 (stereo unspecified)	-	-	-	0	0	0
CC1(C)CC(CC(=O)O)(c2ccc(Cl)cc2)CCO1 (stereo unspecified)	0	0	0	17	0	0

Source: PubChem BioAssay
